Results taken from ChEMBL document CHEMBL1157421, “Tenacigenin B derivatives reverse P-glycoprotein-mediated multidrug resistance inHepG2/Dox cells” (J Nat Prod, 2008).
The source made the active and inactive calls. The calls are words filed in the database; no cut-off is given here.

Columns and labels:
[1] = Effect on doxorubicin-induced cell cycle arrest in multidrug resistance human HepG2/Dox cells assessed as accumulation in G0/G1 phase at 5 ug/ml; format: functional
Procedure, shortened: (§1)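 Flow-cytometric cell-cycle profiling. About 2 × 10^5 cells were seeded per dish and left overnight, then exposed to medium with or without drug for 48 h. Cells were fixed in 70% EtOH at -20 °C overnight and treated with RNase A (100 µg/mL, 37 °C, 30 min). They were then stained with propidium iodide (40 µg/mL final) at room temperature for 5-10 min and read on a FACSCalibur.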

[2] = Effect on doxorubicin-induced cell cycle arrest in multidrug resistance human HepG2/Dox cells assessed as accumulation in subG1 phase at 10 ug/ml; format: functional; procedure, shortened: as §1
HepG2/Dox [3] = experiment: Reversal of P-glycoprotein-mediated multidrug resistance in human HepG2/Dox cells assessed as increase in sensitivity at 25.2 uM in presence of paclitaxel; format: cell-based
Procedure, shortened: (§2)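 SRB growth-inhibition assay in HepG2 or doxorubicin-selected Pgp-overexpressing HepG2/Dox cells. Cells grown in RPMI 1640 with 10% FBS at 37 °C, 5% CO2. HepG2/Dox cells kept in 1.2 µM doxorubicin and grown drug-free for at least 7 days before use. IC50 of anticancer drug determined with or without modulator. Sensitivity fold = IC50 ratio. At least three repeats, mean ± SD.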

[4] = Effect on doxorubicin-induced cell cycle arrest in multidrug resistance human HepG2/Dox cells assessed as accumulation in S phase at 10 ug/ml; format: functional; procedure, shortened: as §1
HepG2 [5] = experiment: Reversal of P-glycoprotein-mediated drug resistance in human HepG2 cells assessed as increase in sensitivity at 25.2 uM in presence of paclitaxel; format: cell-based; procedure, shortened: as §2
[6] = Effect on doxorubicin-induced cell cycle arrest in multidrug resistance human HepG2/Dox cells assessed as accumulation in S phase at 5 ug/ml; format: functional; procedure, shortened: as §1
HepG2 [7] = experiment: Growth inhibition of doxorubicin-sensitive human HepG2 cells at 80 uM; format: functional
Procedure, shortened: (§3)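 SRB growth assay. HepG2 and HepG2/Dox cells were grown in RPMI 1640 with 10% FBS at 37 °C and 5% CO2; resistant cells were kept drug-free for at least 7 days before use. IC50 was taken from the SRB assay, with at least three repeats, reported as mean ± SD.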

[8] = Effect on doxorubicin-induced cell cycle arrest in multidrug resistance human HepG2/Dox cells assessed as accumulation in G0/G1 phase at 20 ug/ml; format: functional; procedure, shortened: as §1
[9] = Effect on doxorubicin-induced cell cycle arrest in multidrug resistance human HepG2/Dox cells assessed as accumulation in G0/G1 phase at 10 ug/ml; format: functional; procedure, shortened: as §1
[10] = Growth inhibition of multidrug resistant human HepG2/Dox cells at 80 uM; format: functional; procedure, shortened: as §3
HepG2/Dox [11] = experiment: Reversal of P-glycoprotein-mediated multidrug resistance in human HepG2/Dox cells assessed as increase in sensitivity at 25.2 uM in presence of vinblastine; format: cell-based; procedure, shortened: as §2
[12] = Cell cycle arrest in multidrug resistant human HepG2/Dox cells assessed as accumulation in S phase at 20 ug/ml; format: functional, cell-based; procedure, shortened: as §1
HepG2/Dox [13] = experiment: Reversal of P-glycoprotein-mediated multidrug resistance in human HepG2/Dox cells assessed as increase in sensitivity at 12.6 uM in presence of doxorubicin; format: cell-based; procedure, shortened: as §2
HepG2/Dox [14] = experiment: Reversal of P-glycoprotein-mediated multidrug resistance in human HepG2/Dox cells assessed as increase in sensitivity at 12.6 uM in presence of paclitaxel; format: cell-based; procedure, shortened: as §2
[15] = Cell cycle arrest in multidrug resistant human HepG2/Dox cells assessed as accumulation in G2/M phase at 20 ug/ml; format: functional, cell-based; procedure, shortened: as §1
[16] = Effect on doxorubicin-induced cell cycle arrest in multidrug resistance human HepG2/Dox cells assessed as accumulation in G2/M phase at 5 ug/ml; format: functional; procedure, shortened: as §1
[17] = Effect on doxorubicin-induced cell cycle arrest in multidrug resistance human HepG2/Dox cells assessed as accumulation in subG1 phase at 5 ug/ml; format: functional; procedure, shortened: as §1
HepG2 [18] = experiment: Reversal of P-glycoprotein-mediated drug resistance in human HepG2 cells assessed as increase in sensitivity at 25.2 uM in presence of doxorubicin; format: cell-based; procedure, shortened: as §2
[19] = Increase in doxorubicin uptake in multidrug resistance human HepG2/Dox cells assessed as cellular fluorescence at 10 ug/ml; format: functional
Procedure, shortened: (§4)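 Doxorubicin accumulation. About 1 × 10^6 HepG2/Dox cells in medium were given 10 µM doxorubicin with or without test agent and held at 37 °C for 40 min. Cells were washed in ice-cold PBS and fluorescence was read by flow cytometry. Increase (%) = 100 × (FT − FC)/FC; verapamil 10 µM served as positive control. Three experiments, mean ± SD.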

HepG2/Dox [20] = experiment: Reversal of P-glycoprotein-mediated multidrug resistance in human HepG2/Dox cells assessed as increase in sensitivity at 12.6 uM in presence of vinblastine; format: cell-based; procedure, shortened: as §2
HepG2/Dox [21] = experiment: Effect on P-glycoprotein expression in multidrug resistance human HepG2/Dox cells at 20 ug/ml after 72 hrs; format: functional, cell-based
Procedure, shortened: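 Western blot for Pgp. HepG2/Dox cells were incubated with 0, 5, 10 or 20 µg/mL test agent for 72 h, with untreated HepG2 as comparator. Lysates (50 µg total protein) were resolved on 10% SDS-PAGE and Pgp was detected by antibody labeling.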

[22] = Effect on doxorubicin-induced cell cycle arrest in multidrug resistance human HepG2/Dox cells assessed as accumulation in S phase at 20 ug/ml; format: functional; procedure, shortened: as §1
[23] = Effect on doxorubicin-induced cell cycle arrest in multidrug resistance human HepG2/Dox cells assessed as accumulation in subG1 phase at 20 ug/ml; format: functional; procedure, shortened: as §1
HepG2/Dox [24] = experiment: Inhibition of Pgp-mediated Rh123 accumulation in multidrug resistance human HepG2/Dox cells at 40 ug/ml; format: cell-based
Procedure, shortened: (§5)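 Rh-123 efflux. About 1 × 10^6 HepG2/Dox cells were loaded with 5 µg/mL Rh-123 at 37 °C for 1 h and washed in ice-cold PBS. They then effluxed for 1 h at 37 °C in dye-free medium with 0-80 µg/mL test agent, and retained fluorescence was read by flow cytometry. Percentage increase over control was calculated; verapamil 15 µM served as positive control. Three experiments, mean ± SD.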

HepG2/Dox [25] = experiment: Reversal of P-glycoprotein-mediated multidrug resistance in human HepG2/Dox cells assessed as increase in sensitivity at 25.2 uM in presence of puromycin; format: cell-based; procedure, shortened: as §2
HepG2 [26] = experiment: Reversal of P-glycoprotein-mediated drug resistance in human HepG2 cells assessed as increase in sensitivity at 25.2 uM in presence of vinblastine; format: cell-based; procedure, shortened: as §2
HepG2/Dox [27] = experiment: Inhibition of Pgp-mediated Rh123 accumulation in multidrug resistance human HepG2/Dox cells at 80 ug/ml; format: cell-based; procedure, shortened: as §5
[28] = Cell cycle arrest in multidrug resistant human HepG2/Dox cells assessed as accumulation in G0/G1 phase at 20 ug/ml; format: functional, cell-based; procedure, shortened: as §1
[29] = Increase in doxorubicin uptake in multidrug resistance human HepG2/Dox cells assessed as cellular fluorescence at 40 ug/ml; format: functional; procedure, shortened: as §4
HepG2/Dox [30] = experiment: Reversal of P-glycoprotein-mediated multidrug resistance in human HepG2/Dox cells assessed as increase in sensitivity at 25.2 uM in presence of doxorubicin; format: cell-based; procedure, shortened: as §2
[31] = Effect on doxorubicin-induced cell cycle arrest in multidrug resistance human HepG2/Dox cells assessed as accumulation in G2/M phase at 10 ug/ml; format: functional; procedure, shortened: as §1
[32] = Increase in doxorubicin uptake in multidrug resistance human HepG2/Dox cells assessed as cellular fluorescence at 20 ug/ml; format: functional; procedure, shortened: as §4
[33] = Effect on doxorubicin-induced cell cycle arrest in multidrug resistance human HepG2/Dox cells assessed as accumulation in G2/M phase at 20 ug/ml; format: functional; procedure, shortened: as §1
[34] = Cell cycle arrest in multidrug resistant human HepG2/Dox cells assessed as accumulation in subG1 phase at 20 ug/ml; format: functional, cell-based; procedure, shortened: as §1
HepG2/Dox [35] = experiment: Reversal of P-glycoprotein-mediated multidrug resistance in human HepG2/Dox cells assessed as increase in sensitivity at 12.6 uM in presence of puromycin; format: cell-based; procedure, shortened: as §2
HepG2 [36] = experiment: Reversal of P-glycoprotein-mediated drug resistance in human HepG2 cells assessed as increase in sensitivity at 25.2 uM in presence of puromycin; format: cell-based; procedure, shortened: as §2

Q: For `C/C=C(\C)C(=O)O[C@@H]1[C@@H](OC(C)=O)[C@]2(C)[C@H](C(C)=O)CC[C@@]23O[C@]32CC[C@H]3C[C@@H](O[C@H]4C[C@@H](OC)[C@H](O[C@@H]5O[C@H](C)[C@@H](O)[C@@H](OC)[C@H]5O)[C@@H](C)O4)CC[C@]3(C)[C@@H]12` [TENACISSIMOSIDE A], which Activity [1] is on record?
A: Its Activity is 39.8%.

Q: What about the Activity [2] of the same compound?
A: Its Activity is 3.5%.

Q: What about the Ratio IC50 (HepG2/Dox [3]) of the same compound?
A: Its Ratio IC50 is 5.8.

Q: And the Activity [4]?
A: The Activity was 6.3%.

Q: And the Ratio IC50 (HepG2 [5])?
A: Its Ratio IC50 is 1.1.

Q: And the Activity [6]?
A: Its Activity is 6.8%.

Q: And the inhibition at 80 µM (HepG2 [7])?
A: The inhibition at 80 µM was 50%.

Q: What about the Activity [8] of the same compound?
A: Its Activity is 8.9%.

Q: And the Activity [9]?
A: The Activity was 24.9%.

Q: What about the inhibition at 80 µM [10] of the same compound?
A: Its inhibition at 80 µM is 50%.

Q: What about the Ratio IC50 (HepG2/Dox [11]) of the same compound?
A: The Ratio IC50 was 10.

Q: What about the Activity [12] of the same compound?
A: The Activity was 7.2%.

Q: And the Ratio IC50 (HepG2/Dox [13])?
A: Its Ratio IC50 is 7.8.

Q: What about the Ratio IC50 (HepG2/Dox [14]) of the same compound?
A: The Ratio IC50 was 4.7.

Q: And the Activity [15]?
A: Its Activity is 32%.

Q: What about the Activity [16] of the same compound?
A: The Activity was 44.2%.

Q: And the Activity [17]?
A: The Activity was 3.5%.

Q: And the Ratio IC50 (HepG2 [18])?
A: The Ratio IC50 was 1.1.

Q: And the Activity [19]?
A: The Activity was 18%.

Q: What about the Ratio IC50 (HepG2/Dox [20]) of the same compound?
A: Its Ratio IC50 is 2.4.

Q: What about the Activity (HepG2/Dox [21]) of the same compound?
A: The Activity was “inactive”.

Q: And the Activity [22]?
A: The Activity was 5.1%.

Q: What about the Activity [23] of the same compound?
A: Its Activity is 7.6%.

Q: And the inhibition (HepG2/Dox [24])?
A: Its inhibition is 50%.

Q: And the Ratio IC50 (HepG2/Dox [25])?
A: The Ratio IC50 was 11.2.

Q: And the Ratio IC50 (HepG2 [26])?
A: The Ratio IC50 was 1.1.

Q: And the inhibition (HepG2/Dox [27])?
A: Its inhibition is 90%.

Q: What about the Activity [28] of the same compound?
A: The Activity was 49.3%.

Q: What about the Activity [29] of the same compound?
A: The Activity was 41%.

Q: What about the Ratio IC50 (HepG2/Dox [30]) of the same compound?
A: Its Ratio IC50 is 17.9.

Q: What about the Activity [31] of the same compound?
A: The Activity was 63.6%.

Q: And the Activity [32]?
A: Its Activity is 28%.

Q: And the Activity [33]?
A: Its Activity is 73%.

Q: And the Activity [34]?
A: The Activity was 3%.

Q: What about the Ratio IC50 (HepG2/Dox [35]) of the same compound?
A: Its Ratio IC50 is 7.

Q: What about the Ratio IC50 (HepG2 [36]) of the same compound?
A: The Ratio IC50 was 1.1.
